Measurements gathered from unrelated publications.
Protocols differ between the studies behind these lines.
Target: 5'-AMP-activated protein kinase catalytic subunit alpha-2 (PRKAA2, Homo sapiens, UniProt P54646)

SMILES | observed | technique | concentration | remaining binding [%]
CC1CCCN1c1nccc(-c2cnn3ncccc23)n1 (stereo not shown) | binding |  | 1 µM | 100
C[C@H](c1ccc(F)cc1)N(Cc1cccc(C(=O)O)c1)C(=O)c1cnc2ccccc2c1 | cell-free assay | competition with immobilised ligand | 1 µM | 100
FC(F)(F)Oc1cccc(-c2cnc3ccc(-c4ccncc4)nn23)c1 | cell-free assay | competition with immobilised ligand | 5 µM | 80
O=C(c1ccc(Nc2ncc(Cl)c(-c3cc4ccccc4s3)n2)cc1)N1CCC(N2CCCC2)CC1 | binding | competition with immobilised ligand | 1 µM | 4
COc1ncc2cc3ccccc3nc2c1C#N | cell-free assay | competition with immobilised ligand | 5 µM | 96
COc1ccnn2ncc(-c3ccnc(N(C)C)n3)c12 | binding |  | 1 µM | 79
Cc1c(NC(=O)c2cc(C(N)=O)nc3cc(F)ccc23)c(C(F)(F)F)nn1Cc1ccc(C(C)(C)C)cc1 | cell-free assay | competition with immobilised ligand | 1 µM | 100
c1cncc(-c2cccc(Nc3nccc(NC4CCCCC4)n3)c2)c1 | binding | competition with immobilised ligand | 10 µM | 23
Cc1c[nH]c2nccc(Oc3c(F)cc(Nc4cc(Cl)nc(N)n4)cc3F)c12 | cell-free assay | competition with immobilised ligand | 0.1 µM | 89
COc1cnc(Nc2cccc(S(N)(=O)=O)c2)nc1N1CCN(c2ccccc2)CC1 | binding | competition with immobilised ligand | 1 µM | 100
O=C(NCCCN1CCOCC1)c1ccc(Nc2nccc(-c3cc4ccccc4s3)n2)cc1 | binding | competition with immobilised ligand | 1 µM | 41
O=C(NCc1ncc(C(F)(F)F)cc1Cl)c1ccc2c(c1)C1(CCS(=O)(=O)CC1)[C@H](C1CC1)N2S(=O)(=O)c1ccc(F)cc1 | cell-free assay | competition with immobilised ligand | 1 µM | 100
c1cnn2ncc(-c3ccnc(N4CCC45COC5)n3)c2c1 | binding |  | 1 µM | 91
CN(C)c1ncnc(-c2ccc3nc(Nc4cc(CN5CCN(C(=O)CC(F)(F)F)CC5)ccn4)[nH]c3c2)c1Cl | cell-free assay | competition with immobilised ligand | 1 µM | 100
N[C@@H]1CCN(c2nccc(-c3cnn4ncccc34)n2)C1 | binding |  | 1 µM | 98
Cc1nc(N2CC[C@@H](O)C2)ncc1-c1cc(C(F)(F)F)cc2[nH]ncc12 | cell-free assay | competition with immobilised ligand | 1 µM | 100
CN(C)c1nccc(-c2cnc3ncccn23)n1 | binding |  | 1 µM | 80
O=C(NCC1CCOCC1)c1n[nH]cc1NC(=O)c1c(F)cccc1F | binding | competition with immobilised ligand | 1 µM | 100
CN(c1nccc(-c2cnn3ncccc23)n1)C1CC1 | binding |  | 1 µM | 100
COc1cnc(Nc2cccc(S(N)(=O)=O)c2)nc1N1CCN(c2ccccc2)C(=O)C1 | binding | competition with immobilised ligand | 1 µM | 100
C[C@@H]1CCN(c2nccc(-c3cnn4ncccc34)n2)C1 | binding |  | 1 µM | 74
O=C(c1ccc(Nc2ncc(Cl)c(-c3ccc(Cl)s3)n2)cc1)N1CCC(N2CCCC2)CC1 | binding | competition with immobilised ligand | 1 µM | 8.2
